Data as given in article PMC7153518 (ACS chemical neuroscience, 2020).
Entries after “also recorded” stand apart in the source; their conditions may differ. Where two headings read alike, the source gives them in different places.

Tests used:
human TRPM8 (hTRPM8) = human TRPM8 (hTRPM8) (Homo sapiens, UniProt Q7Z2W7); assay type: cell-based
human TRPA1 = human TRPA1 (Homo sapiens, UniProt O75762); assay: FLIPR Ca2+ flux assay; assay type: cell-based; conditions: for hTRPA1% activation: normalized to Emax of AITC (300 μM); for hTRPA1% inhibition: vs EC80 of AITC (10 μM)
human TRPV1 = human TRPV1 (Homo sapiens, UniProt Q8NER1); assay: FLIPR Ca2+ flux assay; assay type: cell-based; conditions: for hTRPV1% activation: normalized to Emax of capsaicin (3 μM); for hTRPV1% inhibition: vs EC80 of capsaicin (0.1 μM)
[1] = Metabolic stability in mouse liver microsomes; assay type: in vitro ADME; conditions: male, CD-1, mouse
[2] = test system: icilin-induced WDS in mice; assay: Wet dog shakes; assay type: in vivo
[3] = test system: Oxaliplatin (OXP)-induced cold allodynia in C57 mice; assay: Oxaliplatin-induced cold allodynia, acetone test; assay type: in vivo
How it was run: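 Male C57 mice received oxaliplatin (6 mg/kg) on days 1, 3 and 5, with saline and 5% mannitol given i.p., and were tested on day 7. Test compound (DMSO stock diluted in saline, 0.1–1 μg) was injected once into the right hind paw plantar surface. After about 30 min habituation on mesh, acetone-drop cold responses were followed over time. Mean ± SEM, n = 6; one-way ANOVA, Dunnett's.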

TRPM8 [4] = conditions: read-out: IC50 (whole-cell patch clamp); cited from earlier work
human TRPM8 = human TRPM8 (Homo sapiens, UniProt Q7Z2W7); conditions: cited from earlier work
TRPM8 [5] = conditions: read-out: EC50 previously reported; CHO cells / mouse TRPM8; cited from earlier work
TRPA1 = conditions: read-out: TRPA1 IC50; vs the effect of 80 μM AITC; cited from earlier work
[6] = after single administration of 0.1 and 1 μg

human TRPA1, sequence (O75762 whole entry): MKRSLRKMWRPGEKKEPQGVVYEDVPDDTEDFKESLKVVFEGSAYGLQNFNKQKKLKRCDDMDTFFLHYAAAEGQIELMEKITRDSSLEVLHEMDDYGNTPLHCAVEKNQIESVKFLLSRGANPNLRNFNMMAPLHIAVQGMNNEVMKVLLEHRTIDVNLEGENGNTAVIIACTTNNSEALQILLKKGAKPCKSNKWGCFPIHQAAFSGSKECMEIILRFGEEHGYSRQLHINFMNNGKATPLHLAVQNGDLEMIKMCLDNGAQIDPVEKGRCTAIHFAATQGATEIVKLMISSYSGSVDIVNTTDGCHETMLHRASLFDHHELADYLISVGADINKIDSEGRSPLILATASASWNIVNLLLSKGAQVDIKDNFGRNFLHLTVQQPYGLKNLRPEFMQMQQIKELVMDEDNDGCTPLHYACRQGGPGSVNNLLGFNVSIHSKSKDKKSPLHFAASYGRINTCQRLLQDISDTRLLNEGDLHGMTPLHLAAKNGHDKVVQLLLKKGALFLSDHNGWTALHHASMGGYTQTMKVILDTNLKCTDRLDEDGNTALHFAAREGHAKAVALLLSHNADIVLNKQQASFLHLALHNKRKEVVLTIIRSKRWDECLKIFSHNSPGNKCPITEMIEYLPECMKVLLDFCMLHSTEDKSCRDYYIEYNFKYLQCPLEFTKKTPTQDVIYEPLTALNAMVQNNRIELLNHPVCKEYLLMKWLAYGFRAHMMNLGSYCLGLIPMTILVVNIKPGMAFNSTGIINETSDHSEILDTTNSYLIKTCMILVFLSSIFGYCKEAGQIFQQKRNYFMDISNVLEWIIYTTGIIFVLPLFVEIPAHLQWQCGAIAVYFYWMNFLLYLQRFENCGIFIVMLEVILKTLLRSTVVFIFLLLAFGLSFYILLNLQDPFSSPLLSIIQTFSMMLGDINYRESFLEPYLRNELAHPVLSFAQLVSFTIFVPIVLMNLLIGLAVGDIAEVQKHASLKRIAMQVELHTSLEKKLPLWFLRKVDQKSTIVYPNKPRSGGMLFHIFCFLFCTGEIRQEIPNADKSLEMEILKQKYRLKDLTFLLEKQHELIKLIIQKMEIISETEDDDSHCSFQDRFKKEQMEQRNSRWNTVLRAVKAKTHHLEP
human TRPV1, sequence (Q8NER1 whole entry): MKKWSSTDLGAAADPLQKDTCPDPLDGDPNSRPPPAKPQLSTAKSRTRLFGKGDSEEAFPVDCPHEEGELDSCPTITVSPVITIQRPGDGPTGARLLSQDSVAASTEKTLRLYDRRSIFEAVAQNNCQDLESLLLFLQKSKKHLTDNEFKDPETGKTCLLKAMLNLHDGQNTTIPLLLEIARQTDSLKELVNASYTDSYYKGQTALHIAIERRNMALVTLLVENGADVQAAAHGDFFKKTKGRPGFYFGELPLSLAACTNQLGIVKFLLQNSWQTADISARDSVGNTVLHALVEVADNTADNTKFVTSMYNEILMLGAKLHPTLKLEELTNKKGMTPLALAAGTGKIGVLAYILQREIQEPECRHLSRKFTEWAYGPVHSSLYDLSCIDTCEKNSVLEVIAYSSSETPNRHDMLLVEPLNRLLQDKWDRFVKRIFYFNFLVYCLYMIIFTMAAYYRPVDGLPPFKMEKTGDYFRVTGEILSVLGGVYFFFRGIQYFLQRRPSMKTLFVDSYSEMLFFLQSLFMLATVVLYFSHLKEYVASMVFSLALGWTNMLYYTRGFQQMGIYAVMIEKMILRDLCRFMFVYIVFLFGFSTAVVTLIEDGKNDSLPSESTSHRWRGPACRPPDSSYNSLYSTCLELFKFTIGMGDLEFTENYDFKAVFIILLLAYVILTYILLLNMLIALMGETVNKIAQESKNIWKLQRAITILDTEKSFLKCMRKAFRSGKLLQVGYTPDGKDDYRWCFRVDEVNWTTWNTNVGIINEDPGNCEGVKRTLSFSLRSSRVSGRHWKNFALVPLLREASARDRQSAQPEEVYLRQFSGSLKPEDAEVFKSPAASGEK
human TRPM8, sequence (Q7Z2W7 whole entry): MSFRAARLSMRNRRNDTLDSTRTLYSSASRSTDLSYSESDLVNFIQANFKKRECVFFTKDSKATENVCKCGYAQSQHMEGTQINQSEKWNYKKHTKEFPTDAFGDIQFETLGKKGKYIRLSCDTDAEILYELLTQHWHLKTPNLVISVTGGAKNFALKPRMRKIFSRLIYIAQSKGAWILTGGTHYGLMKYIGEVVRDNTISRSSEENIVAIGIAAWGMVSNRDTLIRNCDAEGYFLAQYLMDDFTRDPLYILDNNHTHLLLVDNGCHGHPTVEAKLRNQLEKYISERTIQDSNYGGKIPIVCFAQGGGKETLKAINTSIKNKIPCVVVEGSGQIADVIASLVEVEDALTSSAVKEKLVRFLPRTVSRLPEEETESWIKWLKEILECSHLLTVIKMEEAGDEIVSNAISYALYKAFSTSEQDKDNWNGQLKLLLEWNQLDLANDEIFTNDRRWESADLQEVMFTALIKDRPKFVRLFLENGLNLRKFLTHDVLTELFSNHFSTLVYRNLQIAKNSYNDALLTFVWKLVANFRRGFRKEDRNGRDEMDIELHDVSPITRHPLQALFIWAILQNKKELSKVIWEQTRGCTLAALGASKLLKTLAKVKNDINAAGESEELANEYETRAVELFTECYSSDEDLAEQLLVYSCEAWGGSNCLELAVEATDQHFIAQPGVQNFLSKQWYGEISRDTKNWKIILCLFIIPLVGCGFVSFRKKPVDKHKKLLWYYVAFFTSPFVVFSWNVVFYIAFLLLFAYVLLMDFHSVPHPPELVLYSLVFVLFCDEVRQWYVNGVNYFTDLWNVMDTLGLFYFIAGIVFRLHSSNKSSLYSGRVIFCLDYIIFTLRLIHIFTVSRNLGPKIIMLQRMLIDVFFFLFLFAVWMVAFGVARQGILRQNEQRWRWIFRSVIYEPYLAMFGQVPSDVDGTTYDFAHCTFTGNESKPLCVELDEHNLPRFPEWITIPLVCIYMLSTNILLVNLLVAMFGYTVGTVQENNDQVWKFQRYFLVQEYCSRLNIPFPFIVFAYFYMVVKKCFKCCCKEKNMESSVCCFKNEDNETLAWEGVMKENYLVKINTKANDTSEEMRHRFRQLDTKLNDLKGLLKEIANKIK
human TRPM8 (hTRPM8), sequence (Q7Z2W7 whole entry): as above

Which “higher potency than the diastereomeric mixture (10)” value (human TRPM8 (hTRPM8); ratio of IC50 values) does the source give for `O=C(N[C@H]1CC[C@@H]2CCCC[C@@H]2C1)c1ccc(-c2ccccc2)cc1` (racemic) [Compound 12, N-((2SR,9RS,10SR)-Decahydronaphthalen-2-yl)-[1,1′-biphenyl]-4-carboxamide] here?
Its value is 4 fold.

And the hTRPA1% activation (human TRPA1; concn tested 3 nM)?
Its hTRPA1% activation is −2.3 ± 1.0%.

What about the hTRPA1% inhibition (human TRPA1; concn tested 3 nM) of the same compound?
Its hTRPA1% inhibition is −0.3 ± 3%.

What about the hTRPA1% activation (human TRPA1; concn tested 30 nM) of the same compound?
Its hTRPA1% activation is −2.1 ± 0.5%.

What about the hTRPA1% inhibition (human TRPA1; concn tested 30 nM) of the same compound?
The hTRPA1% inhibition was 5 ± 9%.

What about the hTRPV1% activation (human TRPV1; concn tested 3 nM) of the same compound?
Its hTRPV1% activation is 2 ± 1%.

What about the hTRPV1% inhibition (human TRPV1; concn tested 3 nM) of the same compound?
The hTRPV1% inhibition was −12 ± 3%.

What about the hTRPV1% activation (human TRPV1; concn tested 30 nM) of the same compound?
The hTRPV1% activation was 3 ± 1%.

And the hTRPV1% inhibition (human TRPV1; concn tested 30 nM)?
Its hTRPV1% inhibition is 1.0 ± 2%.

For `CC1CCC(C(C)C)C(NC(=O)c2ccc(-c3ccccc3)cc2)C1` (centres unmarked) [Compound 2, N-(2-Isopropyl-5-methylcyclohexyl)-[1,1′-biphenyl]-4-carboxamide], which “increase of hTRPM8 activity relative to 1” value (human TRPM8 (hTRPM8); ratio of IC50 values) is on record?
The value was 30 fold.

With `O=C(NC1CCCCCC1)c1ccc(-c2ccccc2)cc1` [Compound 5, N-Cycloheptyl-[1,1′-biphenyl]-4-Carboxamide] as the compound, how does the “improvement of hTRPM8 potency relative to 2” value (human TRPM8 (hTRPM8); ratio of IC50 values) read?
Its value is 8–9 fold.

What about the hTRPA1% activation (human TRPA1; concn tested 100 nM) of the same compound?
The hTRPA1% activation was 0.1 ± 0.7%.

What about the hTRPA1% activation (human TRPA1; concn tested 1 μM) of the same compound?
Its hTRPA1% activation is 0.8 ± 0.5%.

And the hTRPV1% activation (human TRPV1; concn tested 100 nM)?
Its hTRPV1% activation is 0.0 ± 1.0%.

What about the hTRPV1% activation (human TRPV1; concn tested 1 μM) of the same compound?
Its hTRPV1% activation is 0.6 ± 1.5%.

What does the source list for `O=C(NC1CCCCCCC1)c1ccc(-c2ccccc2)cc1` [Compound 7, N-Cyclooctyl-[1,1′-biphenyl]-4-carboxamide]?
improvement of hTRPM8 potency relative to 2 (human TRPM8 (hTRPM8); ratio of IC50 values): 8–9 fold; hTRPA1% activation (human TRPA1; concn tested 100 nM): −1.0 ± 0.1%; hTRPA1% activation (human TRPA1; concn tested 1 μM): −1.5 ± 0.9%; hTRPV1% activation (human TRPV1; concn tested 100 nM): −1.9 ± 0.7%; hTRPV1% activation (human TRPV1; concn tested 1 μM): −3.2 ± 0.6%

Which “loss of potency vs 8” value (human TRPM8 (hTRPM8); ratio of IC50 values) does the source give for `O=C(NC1CCCc2ccccc21)c1ccc(-c2ccccc2)cc1` (centres unmarked) [Compound 9, N-(1,2,3,4-Tetrahydronaphthalen-1-yl)-[1,1′-biphenyl]-4-carbox-amide] here?
The value was 3 fold.

For `O=C(NC1CCC2CCCCC2C1)c1ccc(-c2ccccc2)cc1` (centres unmarked) [Compound 10, N-(Decahydronaphthalen-2-yl)-[1,1′-biphenyl]-4-carboxamide], which “enhancement of TRPM8 potency relative to 8” value (human TRPM8 (hTRPM8); ratio of IC50 values) is on record?
The value was 3500 fold.

And the “higher potency than cycloheptyl 5 and cyclooctyl 7” value (human TRPM8 (hTRPM8); ratio of IC50 values)?
Its value is 10 fold.

And the hTRPA1% activation (human TRPA1; concn tested 10 nM)?
The hTRPA1% activation was 0.2 ± 0.4%.

What about the hTRPA1% activation (human TRPA1; concn tested 100 nM) of the same compound?
Its hTRPA1% activation is −1.1 ± 0.2%.

What about the inhibition at 0.1 µM (human TRPV1; HEK293, read-out: hTRPV1% inhibition) of the same compound?
Its inhibition at 0.1 µM is 2 ± 3%.

What about the hTRPV1% activation (human TRPV1; concn tested 10 nM) of the same compound?
Its hTRPV1% activation is 2.4 ± 0.8%.

What about the hTRPV1% activation (human TRPV1; concn tested 100 nM) of the same compound?
Its hTRPV1% activation is 2.3 ± 0.9%.

What does the source list for `O=C(NC1CCc2ccccc2C1)c1ccc(-c2ccccc2)cc1` (centres unmarked) [Compound 11, N-(1,2,3,4-Tetrahydronaphthalen-2-yl)-[1,1′-biphenyl]-4-carbox-amide]?
decrease of hTRPM8 potency (vs 10) (human TRPM8 (hTRPM8); ratio of IC50 values): 9 fold; hTRPA1% activation (human TRPA1; concn tested 100 nM): −0.1 ± 0.5%; hTRPA1% inhibition (human TRPA1; concn tested 100 nM): 3 ± 6%; hTRPA1% activation (human TRPA1; concn tested 1 μM): −0.8 ± 0.6%; hTRPA1% inhibition (human TRPA1; concn tested 1 μM): 4 ± 1%; hTRPV1% activation (human TRPV1; concn tested 100 nM): −1.8 ± 0.9%; hTRPV1% inhibition (human TRPV1; concn tested 100 nM): −3.1 ± 0.6%; hTRPV1% activation (human TRPV1; concn tested 1 μM): −0.7 ± 1.5%; hTRPV1% inhibition (human TRPV1; concn tested 1 μM): 13 ± 3%

Which hTRPA1% activation (human TRPA1; concn tested 100 nM) does the source give for `O=C(NC1CCC2(CCCCC2)CC1)c1ccc(-c2ccccc2)cc1` [Compound 13, N-(Spiro[5.5]undecan-3-yl)-[1,1′-biphenyl]-4-carboxamide] here?
Its hTRPA1% activation is 0.2 ± 0.5%.

What about the hTRPA1% activation (human TRPA1; concn tested 1 μM) of the same compound?
The hTRPA1% activation was −0.2 ± 1.1%.

And the hTRPV1% activation (human TRPV1; concn tested 100 nM)?
The hTRPV1% activation was −1.0 ± 0.4%.

And the hTRPV1% activation (human TRPV1; concn tested 1 μM)?
Its hTRPV1% activation is 0.7 ± 0.2%.

Which “effect on menthol-evoked TRPM8-mediated Ca2+ entry” value (human TRPM8 (hTRPM8); 3 nM compound vs maximal (100 μM) menthol) does the source give for `O=C(NC1CCC2(CCCC2)CC1)c1ccc(-c2ccccc2)cc1` [Compound 14, N-(Spiro[4.5]decan-8-yl)-[1,1′-biphenyl]-4-carboxamide] here?
The value was “significantly (P < 0.01) reduce”.

And the “effect on icilin-induced Ca2+ influx at higher concentrations” value (human TRPM8 (hTRPM8); icilin 500 nM)?
The value was “nearly abolishes”.

What about the hTRPA1% activation (human TRPA1; concn tested 3 nM) of the same compound?
Its hTRPA1% activation is −0.8 ± 0.4%.

What about the hTRPA1% activation (human TRPA1; concn tested 30 nM) of the same compound?
Its hTRPA1% activation is 0.1 ± 1.2%.

What about the hTRPV1% activation (human TRPV1; concn tested 3 nM) of the same compound?
The hTRPV1% activation was 1 ± 1%.

What about the hTRPV1% activation (human TRPV1; concn tested 30 nM) of the same compound?
The hTRPV1% activation was 1 ± 2%.

And the microsomal CLint at 1 μM ([1]; liver microsomes)?
Its microsomal CLint at 1 μM is 45.5 µL/min/mg.

And the “inhibition of WDS at the highest dose” value ([2]; 50 mg/kg s.c., compared with gabapentin 25 mg/kg s.c.)?
Its value is “efficacy comparable to that observed with a standard analgesic dose of gabapentin”.

And the “effect on icilin-triggered wet dog shakes” value ([2]; 1, 30 and 50 mg/kg s.c. 30 min before icilin 10 mg/kg i.p., WDS counted over 30 min, n = 6)?
Its value is “dose-dependently blocks; also recorded: marked, dose-dependent antinociceptive behavior”.

What about the “effect on OXP effects at 60 min” value ([3]; 60 min after administration) of the same compound?
Its value is “significantly suppresses OXP effects”.

And the “time at which attenuated cold allodynia is evident” value [3, 6]?
Its value is 15 min.

And the “time of maximum inhibition of cold allodynia” value [3, 6]?
The value was 30 min.

Which hTRPA1% activation (human TRPA1; concn tested 30 nM) does the source give for `O=C(NC12CC3CC(CC(C3)C1)C2)c1ccc(-c2ccccc2)cc1` [Compound 15, N-(Adamantan-1-yl)-[1,1′-biphenyl]-4-carboxamide] here?
Its hTRPA1% activation is −2.6 ± 0.5%.

What about the hTRPA1% activation (human TRPA1; concn tested 300 nM) of the same compound?
Its hTRPA1% activation is −1.5 ± 0.4%.

And the hTRPV1% activation (human TRPV1; concn tested 30 nM)?
Its hTRPV1% activation is 1.0 ± 0.2%.

What about the hTRPV1% activation (human TRPV1; concn tested 300 nM) of the same compound?
The hTRPV1% activation was 1 ± 2%.

Which IC50 (TRPM8 [4]) does the source give for `COc1cc(CN(CCN)C(=O)OC(C)c2ccccc2)ccc1OCc1ccccc1` (centres unmarked) [PBMC] here?
Its IC50 is 0.4 to 0.6 nM.

Which results are given for `C[C@H](c1ccc(F)cc1)N(Cc1cccc(C(=O)O)c1)C(=O)c1cnc2ccccc2c1` [PF-05105679]?
IC50 (human TRPM8; read-out: human TRPM8 IC50, WS-12-mediated activation): 181 ± 7.21 nM; IC50 (human TRPM8; read-out: human TRPM8 IC50, voltage-mediated activation): 103 ± 29.4 nM

For `O=C(O)c1ccc(S(=O)(=O)N(Cc2ccc(OC(F)(F)F)cc2)c2ncc(C(F)(F)F)cc2Cl)cc1` [RQ-00203078], which IC50 (human TRPM8; read-out: reported potency at hTRPM8) is on record?
The IC50 was < 10 nM.

Which EC50 (TRPM8 [5]) does the source give for `O=C1NC(c2cccc([N+](=O)[O-])c2)=CCN1c1ccccc1O` [icilin, 3-(2-hydroxyphenyl)-6-(3-nitrophenyl)-3,4-dihydropyrimidin-2(1H)-one] here?
Its EC50 is 120 to 200 nM.

Which IC50 (human TRPA1; read-out: TRPA1 IC50, vs AITC (10 μM)-activated [Ca2+]i release) does the source give for `Cl.Cl.Cl.Cl.Cl.Cl.N.N.N.N.N.N.N.N.N.N.N.N.N.N.[O-2].[O-2].[Ru+3].[Ru+3].[Ru+4]` [ruthenium red, reference compound] here?
The IC50 was 162 ± 33 nM.

And the IC50 (TRPA1)?
Its IC50 is 29 ± 6 nM.

Which microsomal CLint ([1]; microsomes) does the source give for `C[C@]12CC[C@H]3[C@@H](CCC4=CC(=O)CC[C@@]43C)[C@@H]1CC[C@@H]2O` [testosterone, reference compound] here?
The microsomal CLint was 372 µL/min/mg.
